This is an account of results in ChEMBL document CHEMBL4229364, “Structure-activity relationships of 2, 4-disubstituted pyrimidines as dual ERα/VEGFR-2 ligands with anti-breast cancer activity” (Eur J Med Chem, 2018).

Activity calls are given as the source filed them. The rule behind the calls is not given here.

Usually IC50 stands for the concentration that gives 50% inhibition. Low values mean higher potency, high ones lower potency. As a reminder, the inhibition is the share of the control response that was lost under treatment.

For data set [1], the system named is Ishikawa. Nature of the data set: Antiproliferative activity against human Ishikawa cells after 48 hrs by MTT assay. Type of data set: functional, cell-based. In short, it runs like this: (§1)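 MTT assay. Cells were grown in RPMI1640 with 10% FBS and penicillin/streptomycin at 37°C, 5% CO2, seeded at 1×10^5/mL and rested 24 h. Compound was added at 4×10^-5 to 1×10^-6 mol/L for 48 h; controls received 1% DMSO. MTT (5 mg/mL) was added for 4 h in the dark and the formazan dissolved in DMSO. A490 was read and IC50 derived.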
Background: Tetrazolium assays rely on reduction of a dye to a coloured formazan, in cell work by metabolically active cells.

The target of data set [2] is T1, Vascular endothelial growth factor receptor 2 (Homo sapiens, UniProt P35968). Nature of the data set: Inhibition of VEGFR2 (unknown origin) using TK substrate after 1 hr by HTRF assay. In general terms: TR-FRET usually uses a lanthanide donor and a delayed reading to cut background.
Data set [3] relates to HUVEC. The data set is described as follows: Antiproliferative activity against HUVEC after 48 hrs by MTT assay. The data set is classed as functional, cell-based. The following applies: Homo sapiens. An outline of the steps: as §1
The target of data set [4] is T2, Estrogen receptor (Homo sapiens, UniProt P03372).
T2 sequence (P03372 whole entry): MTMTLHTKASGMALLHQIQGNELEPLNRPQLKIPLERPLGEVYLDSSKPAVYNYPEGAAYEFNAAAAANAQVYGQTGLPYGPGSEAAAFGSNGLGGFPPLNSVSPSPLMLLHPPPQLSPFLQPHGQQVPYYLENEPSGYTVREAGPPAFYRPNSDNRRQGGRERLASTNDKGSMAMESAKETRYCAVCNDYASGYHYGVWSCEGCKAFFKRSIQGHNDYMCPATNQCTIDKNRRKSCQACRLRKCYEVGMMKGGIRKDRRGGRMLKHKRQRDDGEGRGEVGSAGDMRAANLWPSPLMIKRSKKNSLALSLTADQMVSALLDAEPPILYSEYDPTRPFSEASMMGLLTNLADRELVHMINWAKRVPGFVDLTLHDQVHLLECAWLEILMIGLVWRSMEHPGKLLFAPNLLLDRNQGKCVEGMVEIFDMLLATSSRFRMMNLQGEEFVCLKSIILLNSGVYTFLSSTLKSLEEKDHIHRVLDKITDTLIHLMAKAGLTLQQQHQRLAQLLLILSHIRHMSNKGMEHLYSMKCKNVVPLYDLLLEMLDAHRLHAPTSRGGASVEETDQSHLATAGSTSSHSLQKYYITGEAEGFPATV
The data set is described as follows: Displacement of Fluormone ES2 Green from full length human ER-alpha expressed in insect cells after 2 hrs by fluorescence polarization assay.

Data set [5] concerns MCF7. Nature of the data set: Antiproliferative activity against human MCF7 cells after 48 hrs by MTT assay. Type of data set: functional, cell-based. The following applies: MCF7, 48 h. In short, it runs like this:
as §1

Data set [6] addresses T1, Vascular endothelial growth factor receptor 2. The following applies: at 10 µM.
The test system of data set [7] is MCF7. Nature of the data set: Induction of apoptosis in human MCF7 cells assessed as early apoptotic cells at 0.5 uM after 24 hrs by Annexin V-FITC/propidium iodide staining based flow cytometry (reference value: 4.46%). The data set is classed as functional. Background: Flow cytometry measures light scatter and fluorescence of single cells or particles in a stream.

The test system of data set [8] is MCF7. The data set is described as follows: Potency index, ratio of tamoxifen IC50 to compound IC50 for antiproliferative activity against human MCF7 cells. Type of data set: functional. An outline of the steps:
(§2)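 Potency index is the reference drug's MCF-7 MTT IC50 divided by the compound's IC50. Reference drugs were tamoxifen or raloxifene. Cells received 48 h exposure over 4×10^-5 to 1×10^-6 mol/L with a 1% DMSO control, then A490 readout.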

In data set [9] the test system is MCF7. Nature of the data set: Induction of apoptosis in human MCF7 cells assessed as live cells at 1 uM after 24 hrs by Annexin V-FITC/propidium iodide staining based flow cytometry (reference value: 87.5%). The data set is classed as functional.
In data set [10] the test system is MCF7. The data set is described as follows: Induction of apoptosis in human MCF7 cells assessed as live cells at 0.5 uM after 24 hrs by Annexin V-FITC/propidium iodide staining based flow cytometry (reference value: 87.5%). The data set is classed as functional.
The target of data set [11] is Mitogen-activated protein kinase; ERK1/ERK2 (Homo sapiens) (UniProt P27361+P28482). The data set is described as follows: Inhibition of ERK1/ERK2 phosphorylation in human MCF7 cells at 0.5 uM after 24 hrs by Western blot analysis. Type of data set: cell-based.
For data set [12], the system named is MCF7. Nature of the data set: Induction of apoptosis in human MCF7 cells after 24 hrs by Annexin V-FITC/propidium iodide staining based flow cytometry. The data set is classed as functional, cell-based.
The test system of data set [13] is MDA-MB-231. The data set is described as follows: Antiproliferative activity against human MDA-MB-231 cells after 48 hrs by MTT assay. The data set is classed as functional, cell-based. An outline of the steps:
as §1

The subject of data set [14] is MCF7. The data set is described as follows: Induction of apoptosis in human MCF7 cells assessed as late apoptotic cells at 0.5 uM after 24 hrs by Annexin V-FITC/propidium iodide staining based flow cytometry (reference value: 6.01%). The data set is classed as functional.
Data set [15] relates to MCF7. Nature of the data set: Induction of apoptosis in human MCF7 cells assessed as necrtotic cells at 1 uM after 24 hrs by Annexin V-FITC/propidium iodide staining based flow cytometry (reference value: 2.05%). The data set is classed as functional.
The test system of data set [16] is Chorioallantoic membrane. Nature of the data set: In vivo antiangiogenic activity in chicken egg chorioallantoic membrane after 72 hrs. The data set is classed as functional, organism-based. The following applies: Gallus gallus. In short, it runs like this: (§3)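 Chick CAM assay. Fertilized eggs were incubated 7 days at 37°C, then a window of about 1 cm² was opened in the shell. […] Eggs were incubated a further 72 h at 37°C and 60% humidity. CAM was fixed in acetone/ethanol for 10 min and vessels imaged.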

For data set [17], the target named is RAF proto-oncogene serine/threonine-protein kinase (Homo sapiens) (UniProt P04049). Nature of the data set: Inhibition of RAF1 phosphorylation in human MCF7 cells at 0.5 uM after 24 hrs by Western blot analysis. The data set is classed as cell-based.
Data set [18] deals with MCF7. Nature of the data set: Effect on total RAF1 protein expression in human MCF7 cells at 0.5 uM after 24 hrs by Western blot analysis. Type of data set: ADME, cell-based. The following applies: mcf7, 24 h.
The subject of data set [19] is MCF7. Nature of the data set: Antimigratory activity against human MCF7 cells at 0.5 to 1 uM after 48 hrs by crystal violet staining based microscopic method. The data set is classed as functional, cell-based. An outline of the steps:
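Transwell assay on Matrigel-coated membranes, 5×10^4 cells per well. Cells were treated at plating. After 24 h the invading cells were fixed, with 48 h seeding. Cells were stained with crystal violet (0.1% in 20% methanol) and counted by microscopy. Treatments were 0.5 and 1 µM, with DMSO as vehicle control.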

The target of data set [20] is T3, Estrogen receptor (Homo sapiens) (UniProt P03372).
T3 sequence (whole entry): T2 sequence (P03372 whole entry)
Nature of the data set: Antagonist activity at ERalpha in human MCF7 cells assessed as reduction in E2-induced progesterone receptor mRNA level at 0.4 uM by RT-PCR method. The data set is classed as cell-based. In short, it runs like this: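 Quantitative RT-PCR of progesterone receptor mRNA in MCF-7 cells. RNA was reverse transcribed to cDNA and amplified with SYBR Green: 95°C 2 min, then 40 cycles of 95°C 10 s, 60°C 30 s, 95°C 10 s. Signal was normalized to GAPDH and quantified by ΔΔCT. Values are mean ± SD, n=3, compared against the E2 group.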

Data set [21] concerns T47D. Nature of the data set: Antiproliferative activity against human T47D cells after 48 hrs by MTT assay. Type of data set: functional, cell-based. In short, it runs like this: as §1
Data set [22] relates to MCF7. The data set is described as follows: Potency index, ratio of raloxifene IC50 to compound IC50 for antiproliferative activity against human MCF7 cells. Type of data set: functional. In short, it runs like this: as §2
The test system of data set [23] is MCF7. Nature of the data set: Induction of apoptosis in human MCF7 cells assessed as late apoptotic cells at 1 uM after 24 hrs by Annexin V-FITC/propidium iodide staining based flow cytometry (reference value: 6.01%). The data set is classed as functional.
The target in data set [24] is T1, Vascular endothelial growth factor receptor 2. The following applies: HUVEC, at 1 µM.
In data set [25] the test system is MCF7. Nature of the data set: Induction of apoptosis in human MCF7 cells assessed as early apoptotic cells at 1 uM after 24 hrs by Annexin V-FITC/propidium iodide staining based flow cytometry (reference value: 4.46%). The data set is classed as functional.
Data set [26] concerns MCF7. The data set is described as follows: Induction of apoptosis in human MCF7 cells assessed as necrtotic cells at 0.5 uM after 24 hrs by Annexin V-FITC/propidium iodide staining based flow cytometry (reference value: 2.05%). The data set is classed as functional.
The subject of data set [27] is Chorioallantoic membrane. The data set is described as follows: In vivo antiangiogenic activity in chicken egg chorioallantoic membrane at 1 uM after 72 hrs. The data set is classed as functional, organism-based. The following applies: Gallus gallus. An outline of the steps:
as §3

T1 sequence (P35968 whole entry): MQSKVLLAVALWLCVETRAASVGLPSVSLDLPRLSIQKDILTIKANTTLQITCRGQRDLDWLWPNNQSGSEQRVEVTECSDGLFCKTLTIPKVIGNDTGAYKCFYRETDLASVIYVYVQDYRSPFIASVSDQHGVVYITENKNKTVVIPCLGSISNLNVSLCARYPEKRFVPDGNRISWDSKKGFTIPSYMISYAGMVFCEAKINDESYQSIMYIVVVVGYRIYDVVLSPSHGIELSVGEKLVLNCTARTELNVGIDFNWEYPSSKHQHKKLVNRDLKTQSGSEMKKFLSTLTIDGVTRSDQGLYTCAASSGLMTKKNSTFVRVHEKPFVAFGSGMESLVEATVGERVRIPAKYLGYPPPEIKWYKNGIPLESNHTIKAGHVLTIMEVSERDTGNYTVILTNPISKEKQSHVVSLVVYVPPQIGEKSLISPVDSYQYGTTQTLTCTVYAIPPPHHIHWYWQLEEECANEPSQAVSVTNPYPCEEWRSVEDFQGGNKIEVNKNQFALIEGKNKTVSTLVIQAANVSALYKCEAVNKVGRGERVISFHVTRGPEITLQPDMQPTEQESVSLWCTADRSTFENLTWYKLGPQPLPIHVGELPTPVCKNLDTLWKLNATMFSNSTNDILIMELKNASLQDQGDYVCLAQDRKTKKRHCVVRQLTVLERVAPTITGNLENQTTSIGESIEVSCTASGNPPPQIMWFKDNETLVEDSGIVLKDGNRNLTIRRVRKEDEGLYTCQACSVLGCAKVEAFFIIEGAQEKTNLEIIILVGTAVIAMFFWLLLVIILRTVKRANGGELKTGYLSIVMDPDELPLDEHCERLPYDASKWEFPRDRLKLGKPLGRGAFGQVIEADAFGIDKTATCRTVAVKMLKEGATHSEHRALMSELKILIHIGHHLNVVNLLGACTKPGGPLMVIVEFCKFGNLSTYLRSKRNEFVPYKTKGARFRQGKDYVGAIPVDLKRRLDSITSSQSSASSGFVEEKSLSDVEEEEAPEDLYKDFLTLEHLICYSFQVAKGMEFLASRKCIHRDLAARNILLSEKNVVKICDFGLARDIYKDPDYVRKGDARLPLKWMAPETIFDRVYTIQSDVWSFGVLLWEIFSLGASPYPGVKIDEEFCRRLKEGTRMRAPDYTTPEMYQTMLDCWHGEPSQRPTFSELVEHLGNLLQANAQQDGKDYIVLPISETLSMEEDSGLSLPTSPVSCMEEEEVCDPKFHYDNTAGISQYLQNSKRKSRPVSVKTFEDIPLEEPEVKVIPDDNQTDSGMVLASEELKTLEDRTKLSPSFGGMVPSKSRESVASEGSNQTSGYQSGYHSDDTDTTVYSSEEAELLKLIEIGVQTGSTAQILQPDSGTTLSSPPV
Chain of RAF proto-oncogene serine/threonine-protein kinase (Homo sapiens) (P04049 whole entry): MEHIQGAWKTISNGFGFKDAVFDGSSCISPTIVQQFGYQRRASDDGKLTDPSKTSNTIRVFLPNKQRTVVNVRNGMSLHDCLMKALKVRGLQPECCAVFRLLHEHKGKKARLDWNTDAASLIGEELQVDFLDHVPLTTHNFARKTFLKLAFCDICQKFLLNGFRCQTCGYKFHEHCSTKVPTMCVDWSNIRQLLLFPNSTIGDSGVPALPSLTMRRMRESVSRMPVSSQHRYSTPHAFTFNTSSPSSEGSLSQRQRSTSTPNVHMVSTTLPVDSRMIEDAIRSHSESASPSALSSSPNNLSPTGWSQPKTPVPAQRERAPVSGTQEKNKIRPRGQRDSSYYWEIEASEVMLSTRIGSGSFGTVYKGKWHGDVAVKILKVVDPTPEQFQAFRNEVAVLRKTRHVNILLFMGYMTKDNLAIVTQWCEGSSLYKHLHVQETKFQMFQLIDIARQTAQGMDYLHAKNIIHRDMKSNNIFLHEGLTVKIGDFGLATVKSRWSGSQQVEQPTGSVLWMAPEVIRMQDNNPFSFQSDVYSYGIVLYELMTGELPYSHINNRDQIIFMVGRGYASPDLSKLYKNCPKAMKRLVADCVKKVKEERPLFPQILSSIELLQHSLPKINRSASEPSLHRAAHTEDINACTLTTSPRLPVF
Chain of Mitogen-activated protein kinase; ERK1/ERK2 (Homo sapiens) (P27361 whole entry, looked up): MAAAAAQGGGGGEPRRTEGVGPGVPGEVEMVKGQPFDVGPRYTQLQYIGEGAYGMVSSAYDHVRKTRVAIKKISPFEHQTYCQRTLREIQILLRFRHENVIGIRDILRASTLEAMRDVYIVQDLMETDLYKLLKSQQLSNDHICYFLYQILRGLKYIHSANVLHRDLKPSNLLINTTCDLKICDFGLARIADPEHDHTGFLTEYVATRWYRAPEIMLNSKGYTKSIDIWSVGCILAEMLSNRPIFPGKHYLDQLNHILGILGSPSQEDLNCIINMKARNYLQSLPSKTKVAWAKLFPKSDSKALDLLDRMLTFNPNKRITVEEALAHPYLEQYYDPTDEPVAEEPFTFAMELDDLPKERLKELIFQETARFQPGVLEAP
Chain of Mitogen-activated protein kinase; ERK1/ERK2 (Homo sapiens) (P28482 whole entry, looked up): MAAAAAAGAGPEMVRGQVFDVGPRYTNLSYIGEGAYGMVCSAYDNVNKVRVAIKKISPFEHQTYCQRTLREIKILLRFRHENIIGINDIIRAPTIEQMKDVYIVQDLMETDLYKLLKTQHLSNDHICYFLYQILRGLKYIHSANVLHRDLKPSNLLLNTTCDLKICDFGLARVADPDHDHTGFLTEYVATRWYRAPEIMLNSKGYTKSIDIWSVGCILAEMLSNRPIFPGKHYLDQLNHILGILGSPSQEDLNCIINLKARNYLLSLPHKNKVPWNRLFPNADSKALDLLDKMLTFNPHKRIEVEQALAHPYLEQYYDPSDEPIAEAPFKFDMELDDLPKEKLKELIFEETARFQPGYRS

Regarding `COc1ccc(-c2nc(Cl)cc(Oc3ccc(OCCN(C)C)cc3)n2)cc1`, the half-maximal inhibitory concentration (IC50) in [1] is > 40 µM; in data set [2] it was > 1000 nM; in [3], > 40 µM; in data set [4] it was 5.96 µM; in data set [5], > 40 µM. This compound displayed an inhibition in [6] of 61.2%.
Consider `CCN(CC)CCOc1ccc(Oc2cc(Cl)nc(-c3ccc(OC)cc3)n2)cc1`, for which the IC50 in data set [1] is 24.9 µM; in [2], > 1000 nM; in data set [3], 23.3 µM; in [4], 5.13 µM; in data set [5], 49.6 µM. The same compound returned an inhibition in [6] of 80%.
Consider `CN(C)CCOc1ccc(Nc2nc(-c3ccc(O)cc3)nc(Cl)c2-c2ccccc2)cc1`, for which the IC50 is 37.1 µM in data set [1]; > 1000 nM in [2]; 13.8 µM in [3]; 3.42 µM in data set [4]; 33.1 µM in data set [5]. Further, the inhibition in data set [6] stood at 68.5%.
On to `COc1ccc(-c2nc(Cl)c(-c3ccccc3)c(Oc3ccc(OCCN4CCCC4)cc3)n2)cc1`, for which the IC50 in data set [1] is 14.1 µM; in data set [2], > 1000 nM; in data set [3] it was 10.6 µM; in data set [4], 2.17 µM; in [5], 32.4 µM. In addition, the inhibition in [6] was 75.3%.
Regarding `CCN(CC)CCOc1ccc(Nc2cc(Cl)nc(-c3ccc(OC)cc3)n2)cc1`, the IC50 in [1] was 11.7 µM; in data set [2], 174 nM; in data set [3] it was 9.24 µM; in data set [4], 4.74 µM; in data set [5] it was 36.8 µM. The inhibition in data set [6] stood at 89.7%.
On to `Oc1ccc(-c2nc(Cl)c(-c3ccccc3)c(Oc3ccc(OCCN4CCCC4)cc3)n2)cc1`, for which the Activity is 8.89% in data set [7]; 65.7% in data set [9]; 75.5% in data set [10]; “Dose-dependent effect” in data set [12]; “Dose-dependent effect” in data set [13]; 14.5% in data set [14]. The Activity in [15] was 0.9%; in [16], “Dose-dependent effect”; in [18] it was “Non-Toxic”; in data set [21], “Dose-dependent effect”; in data set [23], 28%; in data set [25], 5.49%. In addition, the Activity in data set [26] stood at 1.11%. Moreover, the “Ratio IC50” value in data set [8] is given as 19 - 20; in data set [22], 16. For the same compound, the inhibition entry in [11], in data set [17], in data set [20] and in data set [24] was “Active” each time. For the same compound, the 50% inhibitory concentration (IC50) in data set [1] came out at 5.93 µM; in data set [13] (MDA-MB-231, 48 h), 3.81 µM; in data set [2], 85 nM; in [3] it was 4.57 µM; in data set [4], 1.64 µM; in [21], 2730 nM. In data set [5], this compound gave an IC50 of 0.81 µM. The result in [19] was Active. For the same compound, in data set [6], the inhibition came out at 91.1%.
Consider `COc1ccc(-c2nc(Cl)cc(Nc3ccc(NC(=O)CN4CCCC4)cc3)n2)cc1`, for which the IC50 in data set [1] is 18.4 µM; in data set [2] it was > 1000 nM; in data set [3], 4.82 µM; in data set [4], 2.86 µM; in data set [5], 23.4 µM. Also, the inhibition in [6] was found to be 61.3%.
`CCN(CC)CCNC(=O)c1c(C)[nH]c(/C=C2\C(=O)Nc3ccc(F)cc32)c1C` [SUNITINIB] gave a half-maximal inhibitory concentration (IC50) in [3] of 6.36 µM. The result in [27] was Active.
Regarding `COc1ccc(-c2nc(Cl)cc(Oc3ccc(OCCN4CCCC4)cc3)n2)cc1`, the IC50 was 25.5 µM in data set [1]; > 1000 nM in data set [2]; 15.8 µM in [3]; 6.22 µM in [4]; 21.3 µM in data set [5]. The compound further registered an inhibition in data set [6] of 39.8%.
